{"source": "ChEMBL document CHEMBL3259611", "about": "“Suppression of inflammatory responses by handelin, a guaianolide dimer from Chrysanthemum boreale, via downregulation of NF-κB signaling and pro-inflammatory cytokine production” (J Nat Prod, 2014)", "key": {"[1]": {"experiment": "Cytotoxicity against mouse RAW264.7 cells assessed as cell viability at 40 uM after 4 hrs by MTT assay relative to control", "type": "cell-based", "settings": "read-out: Activity", "method_in_brief": "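RAW 264.7 cells plated at 3 × 10^5 cells/mL in phenol red-free 10% FBS–DMEM, incubated 24 h, then treated with compound plus 1 μg/mL LPS for 20 h. After the Griess step, MTT was added (final 500 μg/mL) for 4 h at 37 °C. Formazan dissolved in DMSO, A570 read; survival taken relative to control; triplicate.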"}, "RAW264.7 [2]": {"test_system": "RAW264.7", "experiment": "Antiinflammatory activity in mouse RAW264.7 cells assessed as inhibition LPS-induced IL-1beta protein expression at 10 uM after 4 hrs by Western blotting analysis", "type": "functional", "method_in_brief": "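RAW 264.7 cells stimulated with LPS (1 μg/mL) with or without compound for 4 h. Lysates were resolved by 6−15% SDS-PAGE and blotted to PVDF. Blocked in 5% milk/PBST, primary antibody overnight at 4 °C, secondary antibody 2 h, detected by ECL. Triplicate, representative of three experiments.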"}, "RAW264.7 [3]": {"test_system": "RAW264.7", "experiment": "Antiinflammatory activity in mouse RAW264.7 cells assessed as inhibition of LPS-induced COX2 protein expression at 40 uM after 16 hrs by Western blotting analysis relative to control", "type": "functional", "method_in_brief": "(§1)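 RAW 264.7 cells given LPS (1 μg/mL) with or without compound for 16 h. Cell lysates were Western blotted for iNOS and COX-2 (6−15% SDS-PAGE, PVDF, ECL detection). Performed in triplicate.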"}, "RAW264.7 [4]": {"test_system": "RAW264.7", "experiment": "Antiinflammatory activity in mouse RAW264.7 cells assessed as inhibition of LPS-induced iNOS protein expression after 16 hrs by Western blotting analysis", "type": "functional, cell-based"}, "RAW264.7 [5]": {"test_system": "RAW264.7", "experiment": "Antiinflammatory activity in mouse RAW264.7 cells assessed as inhibition LPS-induced TNF-alpha protein expression at 10 uM after 4 hrs by Western blotting analysis relative to control", "type": "functional"}, "[6]": {"molecular_target": "Transcription factor p65 (Mus musculus) (UniProt Q04207)", "sequence (Q04207 whole entry)": "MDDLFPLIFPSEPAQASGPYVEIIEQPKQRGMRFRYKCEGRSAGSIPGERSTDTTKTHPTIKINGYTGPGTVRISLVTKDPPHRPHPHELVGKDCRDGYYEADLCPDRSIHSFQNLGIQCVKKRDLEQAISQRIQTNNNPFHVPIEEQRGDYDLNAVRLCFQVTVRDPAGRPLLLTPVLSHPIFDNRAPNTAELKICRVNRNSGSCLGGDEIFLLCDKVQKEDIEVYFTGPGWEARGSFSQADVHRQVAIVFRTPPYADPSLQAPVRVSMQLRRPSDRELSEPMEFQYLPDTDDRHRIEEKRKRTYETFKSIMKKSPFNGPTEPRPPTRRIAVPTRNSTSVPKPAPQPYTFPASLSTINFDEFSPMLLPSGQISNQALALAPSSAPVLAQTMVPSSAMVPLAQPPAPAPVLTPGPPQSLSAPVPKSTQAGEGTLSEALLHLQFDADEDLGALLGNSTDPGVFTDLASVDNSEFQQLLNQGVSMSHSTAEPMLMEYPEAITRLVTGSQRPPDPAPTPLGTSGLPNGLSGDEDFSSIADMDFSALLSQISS", "experiment": "Inhibition of LPS-induced NFkappaB P65 protein nuclear translocation in mouse RAW264.7 cells at 10 uM after 30 mins by Western blotting analysis relative to control", "type": "cell-based", "method_in_brief": "(§2)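 Macrophages were exposed to compound for 30 min before LPS stimulation, with proteins extracted 30 min later. Nuclear extracts were prepared in Tris/KCl/NP-40 lysis buffer, then 420 mM NaCl buffer, and the cytosolic fraction was kept for IκB-α. Western blot on PVDF with ECL detection. Tests in triplicate; representative of three separate experiments.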"}, "[7]": {"molecular_target": "T1, Nuclear factor NF-kappa-B p105 subunit (Mus musculus) (UniProt P25799)", "T1 sequence (whole entry)": "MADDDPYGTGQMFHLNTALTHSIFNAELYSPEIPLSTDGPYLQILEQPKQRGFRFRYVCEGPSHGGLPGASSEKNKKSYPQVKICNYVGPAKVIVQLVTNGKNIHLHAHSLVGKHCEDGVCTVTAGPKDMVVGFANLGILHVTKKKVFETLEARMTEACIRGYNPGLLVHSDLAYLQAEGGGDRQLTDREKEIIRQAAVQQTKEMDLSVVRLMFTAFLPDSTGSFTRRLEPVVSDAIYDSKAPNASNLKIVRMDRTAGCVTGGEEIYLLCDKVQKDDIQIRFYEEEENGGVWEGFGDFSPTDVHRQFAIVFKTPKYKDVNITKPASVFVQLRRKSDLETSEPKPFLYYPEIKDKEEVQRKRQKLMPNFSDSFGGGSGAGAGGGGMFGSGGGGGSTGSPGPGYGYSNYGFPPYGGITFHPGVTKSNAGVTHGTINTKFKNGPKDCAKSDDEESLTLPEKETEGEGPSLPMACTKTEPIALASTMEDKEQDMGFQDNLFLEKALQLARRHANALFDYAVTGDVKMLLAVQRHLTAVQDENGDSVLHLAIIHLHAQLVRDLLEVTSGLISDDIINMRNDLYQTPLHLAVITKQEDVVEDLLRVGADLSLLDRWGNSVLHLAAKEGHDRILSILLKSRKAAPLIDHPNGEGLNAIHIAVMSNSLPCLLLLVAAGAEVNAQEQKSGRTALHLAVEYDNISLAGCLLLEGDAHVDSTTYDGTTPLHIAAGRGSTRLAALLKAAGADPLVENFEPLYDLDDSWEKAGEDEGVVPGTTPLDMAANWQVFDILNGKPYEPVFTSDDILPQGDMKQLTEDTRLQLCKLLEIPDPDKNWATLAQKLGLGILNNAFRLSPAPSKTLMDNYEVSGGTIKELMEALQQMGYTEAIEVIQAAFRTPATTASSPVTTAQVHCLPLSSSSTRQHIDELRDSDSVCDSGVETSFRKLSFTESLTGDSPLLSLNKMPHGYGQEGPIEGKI", "experiment": "Inhibition of LPS-induced NF-kappaB p50 binding to DNA in mouse RAW264.7 cells at 10 to 40 uM after 1.5 hrs by spectrophotometry", "type": "cell-based"}, "RAW264.7 [8]": {"test_system": "RAW264.7", "experiment": "Inhibition of LPS-induced NFkappaB transcriptional activity in mouse RAW264.7 cells assessed as […] at 10 uM after 30 mins by Western blotting analysis relative to control", "type": "cell-based", "method_in_brief": "as §2"}, "RAW264.7 [9]": {"test_system": "RAW264.7", "experiment": "Antiinflammatory activity in mouse RAW264.7 cells assessed as inhibition of LPS-induced COX2 mRNA expression at 10 uM after 5 hrs by RT-PCR analysis relative to control", "type": "functional", "method_in_brief": "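RAW 264.7 cells exposed to 1 μg/mL LPS with or without compound for 5 h. Total RNA was analysed by RT-PCR: 25−30 cycles with annealing at 55 °C. Products were separated on 2% agarose gel with SYBR-Safe staining. Experiments in triplicate.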"}, "RAW264.7 [10]": {"test_system": "RAW264.7", "experiment": "Antiinflammatory activity in mouse RAW264.7 cells assessed as inhibition of LPS-induced COX2 protein expression after 16 hrs by Western blotting analysis"}, "JNK1/JNK2 (Mus musculus)": {"molecular_target": "JNK1/JNK2 (Mus musculus) (UniProt Q91Y86+Q9WTU6)", "sequence (Q91Y86 whole entry, looked up)": "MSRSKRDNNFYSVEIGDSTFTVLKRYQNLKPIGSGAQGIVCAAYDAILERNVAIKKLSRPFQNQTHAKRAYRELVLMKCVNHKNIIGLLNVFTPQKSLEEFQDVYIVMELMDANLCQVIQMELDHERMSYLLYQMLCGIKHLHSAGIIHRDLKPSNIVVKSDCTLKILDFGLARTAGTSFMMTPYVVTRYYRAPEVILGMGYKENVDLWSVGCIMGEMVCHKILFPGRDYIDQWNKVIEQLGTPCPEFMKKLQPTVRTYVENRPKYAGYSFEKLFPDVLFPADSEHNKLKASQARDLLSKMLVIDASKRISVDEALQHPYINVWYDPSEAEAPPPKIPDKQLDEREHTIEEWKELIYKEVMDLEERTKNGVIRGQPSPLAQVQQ", "sequence (Q9WTU6 whole entry, looked up)": "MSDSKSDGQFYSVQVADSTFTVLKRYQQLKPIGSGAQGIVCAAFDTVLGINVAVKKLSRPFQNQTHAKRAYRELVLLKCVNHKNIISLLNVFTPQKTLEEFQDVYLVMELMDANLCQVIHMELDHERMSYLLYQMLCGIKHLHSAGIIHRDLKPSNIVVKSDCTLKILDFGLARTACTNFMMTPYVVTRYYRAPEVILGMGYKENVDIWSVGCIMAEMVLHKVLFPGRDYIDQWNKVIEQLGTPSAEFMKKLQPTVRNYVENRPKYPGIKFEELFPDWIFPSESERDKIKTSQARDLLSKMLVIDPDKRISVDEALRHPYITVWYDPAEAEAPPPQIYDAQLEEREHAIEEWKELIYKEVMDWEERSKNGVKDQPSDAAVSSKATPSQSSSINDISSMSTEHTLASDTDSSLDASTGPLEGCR", "experiment": "Inhibition LPS-induced JNK1/2 phosphorylation at Thr183/[…] in mouse RAW264.7 cells at 10 uM administered 30 mins prior to LPS challenge measured after 30 mins by Western blotting analysis", "type": "cell-based", "method_in_brief": "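RAW 264.7 cells pretreated with compound for 30 min, then stimulated with LPS for 30 min. Protein extracts were Western blotted for phosphorylated ERK and JNK (SDS-PAGE, PVDF, ECL detection).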"}, "RAW264.7 [11]": {"test_system": "RAW264.7", "experiment": "Inhibition of LPS-induced NFkappaB transcriptional activity in mouse RAW264.7 cells assessed as reduction of phosphorylated IkappaB-alpha level at 10 uM after 30 mins by Western blotting analysis relative to control", "type": "cell-based", "method_in_brief": "as §2"}, "RAW264.7 [12]": {"test_system": "RAW264.7", "experiment": "Antiinflammatory activity in mouse RAW264.7 cells assessed as inhibition of LPS-induced iNOS protein expression at 10 uM after 16 hrs by Western blotting analysis relative to control", "type": "functional", "method_in_brief": "as §1"}}, "note": "The source made the active and inactive calls. No cut-off for these calls is given here."}
{"smiles": "C=C1C(=O)O[C@@H]2[C@@H]3[C@@]4(C=C[C@@]3(C)[C@]3(C4)C(=O)O[C@@H]4[C@H]5C(C)=CC[C@H]5[C@](C)(O)C[C@H](OC(C)=O)[C@H]43)[C@](C)(O)CC[C@@H]12", "values": [{"measurement": "viability at 4 h, 40 µM", "setting": "[1]", "result": 83, "unit": "%"}, {"measurement": "fold change (FC)", "setting": "RAW264.7 [2]", "result": 0.73}, {"measurement": "fold change (FC)", "setting": "RAW264.7 [3]", "result": 0.15}, {"measurement": "inhibition", "setting": "RAW264.7 [4]", "result": "Dose-dependent effect"}, {"measurement": "fold change (FC)", "setting": "RAW264.7 [5]", "result": 0.9}, {"measurement": "inhibition", "setting": "[6]", "result": "Active"}, {"measurement": "inhibition", "setting": "[7]", "result": "Active"}, {"measurement": "fold change (FC)", "setting": "RAW264.7 [8]", "result": 1.91}, {"measurement": "fold change (FC)", "setting": "RAW264.7 [9]", "result": 0.63}, {"measurement": "inhibition", "setting": "RAW264.7 [10]", "result": "Dose-dependent effect"}, {"measurement": "fold change (FC)", "setting": "JNK1/JNK2 (Mus musculus)", "result": 0.71}, {"measurement": "inhibition", "setting": "JNK1/JNK2 (Mus musculus)", "result": "Active"}, {"measurement": "inhibition", "setting": "RAW264.7 [11]", "result": "Active"}, {"measurement": "fold change (FC)", "setting": "RAW264.7 [12]", "result": 0.61}]}
